Each block holds one compound with its values, some of them ahead of it. The source made the active and inactive calls. No cut-off for these calls is given here.
Key:
[1] = organism: Homo sapiens; conditions: at 0.5 µM;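 note: HDAC activity measured in a nuclear extract, with percent inhibition expressed against control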
[2] = system: A549; assay: Induction of apoptosis in human A549 cells assessed as late apoptotic cells at 5 uM after 72 hrs by Annexin V-phycoerythrin/7-AAD staining based flow cytometric analysis (reference value: 1.84%); assay type: functional
[3] = system: A549; assay: Induction of apoptosis in human A549 cells assessed as increase in PARP cleavage at 1 to 5 uM after 48 hrs by Western blot analysis; assay type: functional, cell-based
Summary of the method: (§1)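 A549 cells treated at the indicated concentrations for 48 h, then blotted for cleaved caspase-3 and cleaved PARP. RIPA lysis; 35 µg protein on 15% SDS-PAGE, transferred to PVDF. Blocked in 5% milk/PBST; primary antibody 1:1000 overnight at 4 °C, HRP secondary 1:20000 for 1 h, ECL. Bands quantified by densitometry versus β-actin; three separate experiments.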

[4] = system: MCF-10A; assay: Cytotoxicity against human MCF10A cells assessed as reduction in cell viability after 48 hrs by SRB assay; assay type: ADME, cell-based
[5] = system: MDA-MB-231; assay: Antiproliferative activity against human MDA-MB-231 cells assessed as reduction in cell viability after 48 hrs by SRB assay; assay type: functional, cell-based; conditions: MDA-MB-231, 48 h
[6] = system: MCF7; assay: Antiproliferative activity against human MCF7 cells assessed as reduction in cell viability after 48 hrs by SRB assay; assay type: functional, cell-based; conditions: MCF7, 48 h
[7] = system: A549; assay: Induction of apoptosis in human A549 cells assessed as early apoptotic cells at 5 uM after 72 hrs by Annexin V-phycoerythrin/7-AAD staining based flow cytometric analysis (reference value: 1.13%); assay type: functional
[8] = system: A549; assay: Induction of G2/M cell cycle arrest in human A549 cells assessed as decrease in CyclinB1 expression at 1 to 2.5 uM by Western blot analysis; assay type: functional, cell-based
Summary of the method: (§2)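 Cell-cycle arm: A549 whole-cell lysates probed for CDK1 and cyclin B. Lysis in RIPA buffer; 35 µg protein run on 15% SDS-PAGE and blotted to PVDF. Blocked in 5% milk/PBST; primary antibody 1:1000 at 4 °C overnight, HRP secondary 1:20000 for 1 h at room temperature, ECL detection. Densitometry relative to β-actin; three separate experiments.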

[9] = system: A549; assay: Induction of apoptosis in human A549 cells assessed as late apoptotic cells at 2.5 uM after 72 hrs by Annexin V-phycoerythrin/7-AAD staining based flow cytometric analysis (reference value: 1.84%); assay type: functional
[10] = system: A549; assay: Induction of apoptosis in human A549 cells assessed as viable cells at 1 uM after 72 hrs by Annexin V-phycoerythrin/7-AAD staining based flow cytometric analysis (reference value: 96.57%); assay type: functional; conditions: A549, 72 h, read-out: Activity
[11] = system: A549; assay: Inhibition of colony formation in human A549 cells at 1 to 2.5 uM after 7 days by crystal violet staining based assay; assay type: functional, cell-based
Summary of the method: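 A549 cells plated at 800 per 35 mm dish and treated for one week, with medium replenished every 24 h. Cells were washed with PBS, fixed in methanol and stained with 1% crystal violet for 15 min. Colonies were counted. Triplicate, repeated three times.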

[12] = system: A549; assay: Induction of apoptosis in human A549 cells assessed as early apoptotic cells at 2.5 uM after 72 hrs by Annexin V-phycoerythrin/7-AAD staining based flow cytometric analysis (reference value: 1.13%); assay type: functional
[13] = system: A549; assay: Antimetastatic activity in human A549 cells reduction in cell migration after 24 hrs by wound healing assay; assay type: functional, cell-based
Summary of the method: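 A549 cells (1.5x10⁵) plated in 6-well dishes and grown overnight to confluent monolayers. Monolayers were wounded with a pipette tip, then treated at various concentrations for 24 h. Wounds were photographed at 0, 12 and 24 h and migration distance measured. Result is % wound closure relative to 0 h. Triplicate, repeated three times.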

[14] = system: A549; assay: Antiproliferative activity against human A549 cells assessed as reduction in cell viability after 48 hrs by SRB assay; assay type: functional, cell-based; conditions: A549, 48 h
Summary of the method: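 A549 cells in RPMI 1640 with 10% FBS at 37 °C, 5% CO₂, seeded 24 h before treatment at various concentrations. Cells were fixed with 10% TCA for 1 h at 4 °C and stained with 0.4% SRB for 5 min at room temperature. After 1% acetic acid washes, dye was dissolved in 10 mM Tris and A540 read. IC50 from three independent experiments in triplicate, mean ± SD.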

[15] = system: A549; assay: Induction of apoptosis in human A549 cells assessed as late apoptotic cells at 1 uM after 72 hrs by Annexin V-phycoerythrin/7-AAD staining based flow cytometric analysis (reference value: 1.84%); assay type: functional
[16] = system: A549; assay: Induction of apoptosis in human A549 cells assessed as viable cells at 5 uM after 72 hrs by Annexin V-phycoerythrin/7-AAD staining based flow cytometric analysis (reference value: 96.57%); assay type: functional
[17] = system: A549; assay: Induction of G2/M cell cycle arrest in human A549 cells assessed as decrease in CDK1 expression at 1 to 2.5 uM by Western blot analysis; assay type: functional, cell-based
Summary of the method: as §2

[18] = system: A549; assay: Induction of apoptosis in human A549 cells assessed as necrotic cells at 1 uM after 72 hrs by Annexin V-phycoerythrin/7-AAD staining based flow cytometric analysis (reference value: 0.45%); assay type: functional
[19] = system: A549; assay: Induction of cell cycle arrest in human A549 cells assessed as accumulation at G2/M phase at 5 uM after 24 hrs by PI/RNaseA staining based flow cytometry analysis relative to control; assay type: functional
Summary of the method: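 A549 cells treated for 24 h, with vehicle as control. Cells were fixed in 70% ice-cold ethanol overnight at −20 °C, then stained with PI containing RNase A for 30 min at 37 °C. DNA content was read by flow cytometry. Mean ± SD of phase percentages from three independent experiments.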

[20] = system: A549; assay: Induction of apoptosis in human A549 cells assessed as early apoptotic cells at 1 uM after 72 hrs by Annexin V-phycoerythrin/7-AAD staining based flow cytometric analysis (reference value: 1.13%); assay type: functional
[21] = system: A549; assay: Induction of apoptosis in human A549 cells assessed as viable cells at 2.5 uM after 72 hrs by Annexin V-phycoerythrin/7-AAD staining based flow cytometric analysis (reference value: 96.57%); assay type: functional; conditions: A549, 72 h, read-out: Activity
[22] = target: T1, Histone deacetylase 1 (Homo sapiens, UniProt Q13547); assay: Inhibition of HDAC1 in human A549 cells assessed as increase in H4 acetylation after 24 hrs by immunoblot analysis; assay type: cell-based
Summary of the method: (§3)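 A549 cells exposed to 1.0, 2.5 and 5.0 µM for 24 h, then immunoblotted for acetylated histone H3 and H4. RIPA lysates (35 µg) run on 15% SDS-PAGE and transferred to PVDF. Primary antibody 1:1000 overnight at 4 °C, HRP secondary 1:20000, ECL. Densitometry relative to β-actin; three independent experiments.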

[23] = system: A549; assay: Induction of apoptosis in human A549 cells after 72 hrs by Annexin V-phycoerythrin/7-AAD staining based flow cytometric analysis; assay type: functional, cell-based
[24] = system: A549; assay: Induction of apoptosis in human A549 cells assessed as necrotic cells at 5 uM after 72 hrs by Annexin V-phycoerythrin/7-AAD staining based flow cytometric analysis (reference value: 0.45%); assay type: functional
[25] = system: BEAS-2B; assay: Cytotoxicity against human BEAS2B cells assessed as reduction in cell viability after 48 hrs by SRB assay; assay type: ADME, cell-based
[26] = target: T1, Histone deacetylase 1; assay: Potency index, ratio of SAHA IC50 to compound IC50 for inhibition of recombinant HDAC1 (unknown origin) expressed in baculovirus expression system
[27] = system: A549; assay: Induction of apoptosis in human A549 cells assessed as necrotic cells at 2.5 uM after 72 hrs by Annexin V-phycoerythrin/7-AAD staining based flow cytometric analysis (reference value: 0.45%); assay type: functional
[28] = system: A549; assay: Induction of apoptosis in human A549 cells assessed as increase in caspase-3 cleavage at 1 to 5 uM after 48 hrs by Western blot analysis; assay type: functional, cell-based
Summary of the method: as §1

[29] = target: T1, Histone deacetylase 1; assay: Inhibition of HDAC1 in human A549 cells assessed as increase in H3 acetylation after 24 hrs by immunoblot analysis; assay type: cell-based
Summary of the method: as §3

[30] = target: T1, Histone deacetylase 1; assay: Inhibition of recombinant HDAC1 (unknown origin) expressed in baculovirus expression system using Ac-peptide-AMC as substrate preincubated for 15 mins followed by substrate addition by fluorescence based protease coupled assay
[31] = Cytotoxicity against human MCF10F cells assessed as reduction in cell viability after 48 hrs by SRB assay; assay type: ADME, cell-based; conditions: MCF-10F

T1 sequence (Q13547 whole entry): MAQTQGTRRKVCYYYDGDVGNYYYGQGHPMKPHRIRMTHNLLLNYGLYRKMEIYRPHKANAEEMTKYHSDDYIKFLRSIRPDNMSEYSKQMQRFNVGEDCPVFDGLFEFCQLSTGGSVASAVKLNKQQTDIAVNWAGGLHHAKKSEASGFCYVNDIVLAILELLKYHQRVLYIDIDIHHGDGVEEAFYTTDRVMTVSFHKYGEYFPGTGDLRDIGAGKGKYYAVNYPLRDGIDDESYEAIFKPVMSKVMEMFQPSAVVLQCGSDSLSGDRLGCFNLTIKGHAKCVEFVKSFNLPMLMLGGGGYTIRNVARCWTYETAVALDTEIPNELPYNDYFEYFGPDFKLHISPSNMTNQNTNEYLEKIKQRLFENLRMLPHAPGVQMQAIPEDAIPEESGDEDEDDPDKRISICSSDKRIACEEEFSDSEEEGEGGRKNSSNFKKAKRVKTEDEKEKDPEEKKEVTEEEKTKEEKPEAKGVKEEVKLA

inhibition [1]: 16%
Structure (SMILES): COc1ccccc1N(Cc1cccc(C(=O)NCCCCCc2ccccc2)c1)C(=O)CCCCCC(=O)NO

inhibition [1]: 21%
Structure (SMILES): COc1ccccc1N(Cc1cccc(Br)c1)C(=O)CCCCCC(=O)NO

inhibition [1]: 20%
Structure (SMILES): CCNC(=O)c1cccc(CN(C(=O)CCCCCC(=O)NO)c2ccccc2OC)c1

inhibition [1]: 22%
Structure (SMILES): CCC(=O)Nc1cccc(CN(C(=O)CCCCCC(=O)NO)c2ccccc2OC)c1

inhibition [1]: 15%
Structure (SMILES): COc1ccccc1N(Cc1cccc(C(=O)NCCCCc2ccccc2)c1)C(=O)CCCCCC(=O)NO

inhibition [1]: 39%
Structure (SMILES): COc1ccccc1N(Cc1cccc(C(=O)NCCc2ccc(F)cc2)c1)C(=O)CCCCCC(=O)NO

inhibition [1]: 36%
Structure (SMILES): COc1ccccc1N(Cc1cccc(C(=O)NCCc2ccc(Cl)cc2)c1)C(=O)CCCCCC(=O)NO

Second part, the compound before the results:

Structure (SMILES): COc1ccccc1N(Cc1cccc(C(=O)NCCCCCCc2ccccc2)c1)C(=O)CCCCCC(=O)NO
inhibition [1]: 4%

Structure (SMILES): CCNC(=O)c1cccc(CN(C(=O)CCCCCC(=O)NO)c2ccc(O)cc2)c1
inhibition [1]: 21%

Structure (SMILES): CCNC(=O)c1cccc(CN(C(=O)CCCCCC(=O)NO)c2ccc(OC)cc2)c1
Activity [2]: 57.6%
Activity [3]: Active
IC50 [4]: > 100 µM
IC50 [5]: 6.87 µM
IC50 [6]: 6.96 µM
inhibition [1]: 51%
Activity [7]: 23.85%
Activity [8]: Active
Activity [9]: 27.09%
viability at 1 µM [10]: 69.1%
inhibition [11]: Active
Activity [12]: 29.35%
Activity [13]: Dose-dependent effect
IC50 [14]: 2.13 µM
Activity [15]: 8.17%
viability at 5 µM ([16]; Homo sapiens, A549, 72 h, read-out: Activity): 17.7%
Activity [17]: Active
Activity [18]: 0.86%
Activity [19]: 40.3%
Activity [20]: 21.86%
viability at 2.5 µM [21]: 42%
inhibition [22]: Dose-dependent effect
Activity [23]: Dose-dependent effect
Activity [24]: 0.89%
IC50 [25]: > 100 µM
Ratio IC50 [26]: 11.4
Activity [27]: 1.54%
Activity [28]: Active
inhibition [29]: Dose-dependent effect
IC50 [30]: 0.0022 µM
IC50 [31]: > 100 µM

Structure (SMILES): O=C(CCCCCCC(=O)Nc1ccccc1)NO [VORINOSTAT]
Activity [2]: 58.86%
Activity [7]: 16.78%
Activity [16]: 23.22%
Activity [19]: 24.97%
Activity [24]: 1.15%

Structure (SMILES): COc1ccc(N(Cc2cccc(NC(=O)CCc3ccc(F)cc3)c2)C(=O)CCCCCC(=O)NO)cc1
inhibition [1]: 49%

Structure (SMILES): CCN(CC)C(=O)c1cccc(CN(C(=O)CCCCCC(=O)NO)c2ccccc2OC)c1
inhibition [1]: 20%

Structure (SMILES): COc1ccccc1N(Cc1cccc(NC(=O)Cc2ccccc2)c1)C(=O)CCCCCC(=O)NO
inhibition [1]: 37%

Structure (SMILES): COc1ccccc1N(Cc1cccc(C(=O)NCc2ccccc2)c1)C(=O)CCCCCC(=O)NO
inhibition [1]: 38%

Structure (SMILES): COc1ccccc1N(Cc1cccc(C(=O)NCCCCc2ccc(F)cc2)c1)C(=O)CCCCCC(=O)NO
inhibition [1]: 34%

Structure (SMILES): COc1ccc(N(Cc2cccc(C(=O)NCCc3ccc(F)cc3)c2)C(=O)CCCCCC(=O)NO)cc1
IC50 [4]: > 50 µM
IC50 [5]: 7.24 µM
IC50 [6]: 7.17 µM
inhibition [1]: 53%
IC50 [14]: 4.05 µM
IC50 [25]: > 20 µM
Ratio IC50 [26]: 10.9
IC50 [30]: 0.0023 µM
IC50 [31]: > 50 µM

Structure (SMILES): COc1ccc(CCNC(=O)c2cccc(CN(C(=O)CCCCCC(=O)NO)c3ccccc3OC)c2)cc1
inhibition [1]: 27%

Structure (SMILES): COc1ccccc1N(Cc1cccc(C(=O)NCCc2ccccc2)c1)C(=O)CCCCCC(=O)NO
inhibition [1]: 38%

From ChEMBL document CHEMBL4373678, “Development of hydroxamate-based histone deacetylase inhibitors of bis-substituted aromatic amides with antitumor activities” (Medchemcomm, 2019)
